Sampled rows, rich in hits. Any-hit rate of the full collection: about 3.9%.
M1 PAM = human CHRM1 positive allosteric modulation. CHO-K1 hM1, Fluo-8 calcium fluorescence, ACh EC20; 0% = ACh EC20, 100% = maximal ACh. AID 588819. actives 0.088% (n = 360,000). activation, % at 3 µM. P11229; in the data active = activation above about 19%, passing the limit was not always enough
m5-HT2A agonist = agonists of mouse serotonin 5-HT2A receptor (HTR2A) | P35363 | actives 0.66% (n = 360,000) | CHO-K1 mHTR2A beta-arrestin complementation, luminescence; percent of 30 µM serotonin response | AID 624169 | activation, % at 7.6 µM;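 active = activation above a run cutoff, the mean activation of all tested compounds plus 3 SD, cut at about 14% in these data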;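 also: 0% = plate median of compound wells and 100% = 30 µM serotonin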
Target sequence (P35363 whole entry, looked up): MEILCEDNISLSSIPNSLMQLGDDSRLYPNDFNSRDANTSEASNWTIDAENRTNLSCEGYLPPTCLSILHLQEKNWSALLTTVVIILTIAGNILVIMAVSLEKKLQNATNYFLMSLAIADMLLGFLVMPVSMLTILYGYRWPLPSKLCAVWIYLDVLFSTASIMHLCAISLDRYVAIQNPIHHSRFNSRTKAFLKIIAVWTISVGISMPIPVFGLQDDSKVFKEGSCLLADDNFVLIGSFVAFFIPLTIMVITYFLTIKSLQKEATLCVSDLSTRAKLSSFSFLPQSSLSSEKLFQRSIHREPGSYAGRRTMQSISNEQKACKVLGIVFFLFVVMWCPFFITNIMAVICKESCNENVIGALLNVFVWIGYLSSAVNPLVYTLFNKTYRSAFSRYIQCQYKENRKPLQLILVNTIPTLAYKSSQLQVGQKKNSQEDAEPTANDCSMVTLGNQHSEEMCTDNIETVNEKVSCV
M1 ag = activates human CHRM1 receptor. actives 0.33% (n = 360,000). activation, % at 3 µM. CHO-K1 hM1, Fluo-8 calcium fluorescence, agonist mode; 0% DMSO, 100% acetylcholine EC100. AID 588814;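 active = activation above the run's mean compound activation plus 3 SD, cut at about 16% in these data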;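 also: peak over basal fluorescence ratio within a 140 s kinetic read after compound addition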
TAAR1 antag = human TAAR1 antagonism; Q96RJ0; CHO RD-HGA16 TAAR1, Fluo-8 calcium fluorescence, antagonist; inhibition, % at 3 µM; actives 1.5% (n = 360,000);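 active = inhibition above a per-plate cutoff, the mean inhibition of test compounds on that plate plus 3 SD, cut at about 49% in these data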;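 also: 0% = DMSO plus EC80 beta-PEA response and 100% = DMSO alone without agonist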
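Test system – hTAAR1-expressing CHO RD-HGA16 cells, Gα16-coupled · Also added – β-PEA at EC80 concentration, post-compound challenge · Compound – 3 µM, single point · Incubation – dye loading 75 min at 37 °C, then 30 min room temperature · Measured by – Fluo-8 intracellular calcium dye fluorescence, real-time kinetic reads · Benchmarks – vehicle and agonist controls · Replicates – singlicate, one well per test compound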
M1 antag = human CHRM1 antagonism | AID 588852 | inhibition, % at 3 µM | CHO-K1 hM1, Fluo-8 calcium fluorescence, ACh EC80 antagonist | actives 1.3% (n = 360,000) | P11229;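 active = percent inhibition above its own plate's cutoff, namely the mean of that plate's compound wells plus 3 SD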;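 also: peak over basal fluorescence ratio during 140 s after agonist addition; 0% = ACh EC80 plus DMSO and 100% = DMSO alone without agonist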
TAAR1 agonist = agonists of human TAAR1. AID 624467. Q96RJ0. actives 0.99% (n = 360,000). CHO RD-HGA16 TAAR1, Fluo-8 calcium fluorescence; vehicle wells 0%, saturating PEA agonist 100%. activation, % at 3 µM;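 active = activation above the mean activation of all test compounds in the run plus 3 SD, cut at about 38% in these data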
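System: CHO-derived RD-HGA16 cells with stable Gα16 and human TAAR1 / Times: 17-24 h plating, Fluo-8 75 min 37 °C, 30 min RT / Technique: calcium-sensitive Fluo-8 signal, excitation 470-495, emission 515-575 nm / Measure: % activation relative to PEA EC100 response / Benchmarks: DMSO and PEA EC100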
TAAR1 ag confirm = confirmation of human TAAR1 agonists. activation, % at 3 µM. CHO RD-HGA16 TAAR1, Fluo-8 calcium fluorescence; scaled: DMSO 0%, maximal phenethylamine 100%. shares compounds with TAAR1 agonist. actives 82% (n = 2,400);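 active = activation above a cutoff set at the run's mean compound activation plus 3 SD, cut at about 39% in these data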
Ga16 ag counter = nonselective agonism, TAAR1 counter-screen. activation, % at 3 µM. actives 50% (n = 2,400). shares compounds with TAAR1 agonist. CHO-Ga16 parental, Fluo-8 calcium fluorescence; normalized to maximal ATP response, DMSO zero;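 active = activation above the run cutoff, the mean activation over all tested wells plus 3 SD, cut at about 12% in these data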;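 also: 0% = DMSO wells and 100% = maximal ATP response on the peak over basal ratio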
TAAR1 desens = human TAAR1 agonist that also desensitizes the receptor | AID 651951 | actives 46% (n = 2,400) | inhibition, % at 3 µM | shares compounds with TAAR1 agonist | CHO RD-HGA16 hTAAR1, Fluo-8 calcium, beta-PEA response inhibition;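 active = inhibition above the run cutoff, the mean inhibition of all test compounds plus 3 SD, cut at about 49% in these data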;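 also: beta-PEA stimulus applied at its EC80; loss of beta-PEA calcium signal after compound pretreatment read as receptor desensitization; 0% = DMSO with beta-PEA at EC80 and 100% = DMSO alone without agonist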
Ga16 antag count = nonselective Ga16 antagonist in TAAR1 agonist counter-screen. shares compounds with TAAR1 agonist. CHO-Ga16 ATP-induced calcium, Fluo-8 fluorescence. actives 39% (n = 2,400). inhibition, % at 3 µM. AID 651952;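 active = inhibition above the plate's mean compound inhibition plus 3 SD, computed per plate, cut at about 22% in these data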;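 also: 0% = EC80 ATP with DMSO and 100% = DMSO wells without ATP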
Starred values were filed as active, the others as inactive.

Results for COc1ccc(N/N=C/c2c(C(=O)O)ccc3ccccc23)cc1 ?
M1 PAM: 1; m5-HT2A agonist: -4; M1 ag: -1; TAAR1 antag: 6; M1 antag: -9; TAAR1 agonist: 62*; TAAR1 ag confirm: 62*; Ga16 ag counter: 13*; TAAR1 desens: 35; Ga16 antag count: 18

How did CC(C)c1ccc2[nH]c(O)c(N=NC(=O)c3cccc(S(=O)(=O)Nc4ccccc4Cl)c3)c2c1 do in these assays?
M1 PAM: 9; m5-HT2A agonist: 6; M1 ag: -5; TAAR1 antag: 13; M1 antag: -3; TAAR1 agonist: 1

How did COc1ccc(CC(N)c2csc(Nc3nccc(C(F)(F)F)n3)n2)cc1 (configuration not stated) do in these assays?
M1 PAM: 4; m5-HT2A agonist: -2; M1 ag: 7; TAAR1 antag: 22; M1 antag: -3; TAAR1 agonist: 52*; TAAR1 ag confirm: 53*; Ga16 ag counter: 21*; TAAR1 desens: 28; Ga16 antag count: 23*

How did CNc1nc(N)c([N+](=O)[O-])c(NC2CCCCC2)n1 do in these assays?
M1 PAM: 7; m5-HT2A agonist: 4; M1 ag: 6; TAAR1 antag: -22; M1 antag: 0; TAAR1 agonist: 60*; TAAR1 ag confirm: 90*; Ga16 ag counter: 42*; TAAR1 desens: -2; Ga16 antag count: -17

What do the screens show for `CC(=O)Nc1ccc(N2C(=O)c3cccc4c(O)ccc(c34)C2=O)cc1`?
M1 PAM: -32; m5-HT2A agonist: 9; M1 ag: 98*; TAAR1 antag: 42; M1 antag: 39*; TAAR1 agonist: 174*; TAAR1 ag confirm: 63*; Ga16 ag counter: 65*; TAAR1 desens: 31; Ga16 antag count: 39*

How did CCN=C1NC(c2ccc(F)cc2)C(C(=O)OC)=C(C)N1Cc1cccc(C(F)(F)F)c1 (configuration not stated) do in these assays?
TAAR1 antag: 95*; TAAR1 agonist: 92*; TAAR1 ag confirm: 71*; Ga16 ag counter: 39*; TAAR1 desens: 76*; Ga16 antag count: 57*

What do the screens show for `Cc1ccc(NC(=O)CN(C)S(=O)(=O)c2cccs2)c(Br)c1`?
M1 PAM: 4; m5-HT2A agonist: -13; M1 ag: -5; TAAR1 antag: -24; M1 antag: -6; TAAR1 agonist: 2

How did COC(=O)C1=C(C)N(Cc2ccc(C(F)(F)F)cc2)C(=NCc2ccccc2C(F)(F)F)NC1c1ccccc1C(F)(F)F (configuration not stated) do in these assays?
TAAR1 antag: -21; TAAR1 agonist: 2

What do the screens show for `OC[C@@H]1CN(CCc2ccccc2)C[C@H](n2cnc3c(N4CCOCC4)ncnc32)O1`?
M1 PAM: -6; m5-HT2A agonist: 0; M1 ag: -3; TAAR1 antag: 9; M1 antag: 3; TAAR1 agonist: 61*; TAAR1 ag confirm: 74*; Ga16 ag counter: 3; TAAR1 desens: 43; Ga16 antag count: 8

How did c1ccc(-c2cnn3c(-c4ccccc4)c(-c4ccccc4)nc3n2)cc1 do in these assays?
M1 PAM: -9; m5-HT2A agonist: 0; M1 ag: 52*; TAAR1 antag: 63*; M1 antag: 41*; TAAR1 agonist: 77*; TAAR1 ag confirm: 100*; Ga16 ag counter: 121*; TAAR1 desens: 84*; Ga16 antag count: 82*

What do the screens show for `CCC(CC)c1nnc(NC(=O)CSCC(=O)Nc2cc(C)on2)s1`?
M1 PAM: 10; m5-HT2A agonist: 4; M1 ag: -1; TAAR1 antag: -12; M1 antag: -10; TAAR1 agonist: -1

How did Cc1ccccc1CS(=O)(=O)Cc1ccc(C(=O)NCCc2ccccc2)o1 do in these assays?
M1 PAM: -2; m5-HT2A agonist: -5; M1 ag: 0; TAAR1 antag: 41; M1 antag: 15; TAAR1 agonist: 72*; TAAR1 ag confirm: 48*; Ga16 ag counter: 8; TAAR1 desens: 34; Ga16 antag count: 22*

How did O=C(c1ccc(OC2CCN(CCc3ccccc3)CC2)cc1)N1CCCC1 do in these assays?
M1 PAM: -10; m5-HT2A agonist: -24; M1 ag: -5; TAAR1 antag: -6; M1 antag: 9; TAAR1 agonist: 1

How did Cc1cccc(CCNCc2c(C(=O)O)c(C)n(-c3ccccc3)c2C)c1 do in these assays?
M1 PAM: 14; m5-HT2A agonist: 3; M1 ag: -5; TAAR1 antag: 6; M1 antag: -20; TAAR1 agonist: 58*; TAAR1 ag confirm: 78*; Ga16 ag counter: 1; TAAR1 desens: 44; Ga16 antag count: 3

How did Cc1noc(C)c1CSCC(=O)Oc1ccc(N(C)S(=O)(=O)c2ccccc2)cc1 do in these assays?
M1 PAM: 3; m5-HT2A agonist: -4; M1 ag: 0; TAAR1 antag: 38; M1 antag: 0; TAAR1 agonist: 6

What do the screens show for `CC(=O)CC1(O)C(=O)N(CN2CCN(c3ccccc3)CC2)c2ccccc21` (configuration not stated)?
M1 PAM: 1; m5-HT2A agonist: 0; M1 ag: -4; TAAR1 antag: -2; M1 antag: 3; TAAR1 agonist: 11

Results for COc1ccc(NC(=O)CN2CCN(C(=S)NC3CCCC3)CC2)cc1 ?
M1 PAM: 3; m5-HT2A agonist: 1; M1 ag: -2; TAAR1 antag: -6; M1 antag: -12; TAAR1 agonist: 7

Results for CCO[C@H]1OC(C(=O)N2CCN(Cc3ccccc3)CC2)=C[C@@H](C2CCCCC2)[C@@H]1CCCO ?
M1 PAM: 4; m5-HT2A agonist: 0; M1 ag: -5; TAAR1 antag: -12; M1 antag: 4; TAAR1 agonist: 3

Results for COC(=O)CNC(c1ccccc1)c1cc(C)ccc1NC(=O)CNC(=O)OCc1ccccc1 (configuration not stated) ?
M1 PAM: 9; m5-HT2A agonist: -3; M1 ag: -5; TAAR1 antag: 5; M1 antag: -6; TAAR1 agonist: -1
